The target of assay [1] is Serine/threonine-protein kinase Nek6 (Homo sapiens) (UniProt Q9HC98). The assay is described as follows: Inhibition of NEK6 Lys2 labeling site in human A-375 cells at 5 uM by KiNativ Profiling analysis relative to control. It is filed as cell-based.
For assay [2], the target named is T1, Mitogen-activated protein kinase 13 (Homo sapiens) (UniProt O15264).
T1 sequence (whole entry): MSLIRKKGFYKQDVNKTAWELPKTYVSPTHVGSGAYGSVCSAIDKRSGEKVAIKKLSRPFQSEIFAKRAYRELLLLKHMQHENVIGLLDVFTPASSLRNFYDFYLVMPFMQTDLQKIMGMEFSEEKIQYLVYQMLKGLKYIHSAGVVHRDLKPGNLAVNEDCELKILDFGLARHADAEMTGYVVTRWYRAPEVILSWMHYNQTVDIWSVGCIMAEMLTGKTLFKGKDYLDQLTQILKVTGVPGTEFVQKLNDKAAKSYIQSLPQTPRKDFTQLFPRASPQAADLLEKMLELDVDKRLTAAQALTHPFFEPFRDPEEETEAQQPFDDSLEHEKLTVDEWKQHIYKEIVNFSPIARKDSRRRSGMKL
Description: Inhibition of p38 delta Lys2 labeling site in human A-375 cells at 5 uM by KiNativ Profiling analysis relative to control. In kind it is cell-based.

The target of assay [3] is Cyclin-dependent kinase 18 (Homo sapiens) (UniProt Q07002). The assay is described as follows: Inhibition of PCTAIRE3 Lys1 labeling site harbouringSKLTENLVALKEIR in human A-375 cells at 5 uM by KiNativ Profiling analysis relative to control. In kind it is cell-based. In outline:
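Live A375 melanoma cells were treated with compound at 5 or 0.5 μM, then lysed. Lysates were labeled with a lysine-reactive ATP or ADP-biotin probe. Read-out was the compound's protection of kinase labeling sites from probe labeling (KiNativ).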

The target of assay [4] is Calcium/calmodulin-dependent protein kinase type II subunit delta (Homo sapiens) (UniProt Q13557). The assay is described as follows: Inhibition of CaMK2d Lys1 labeling site in human A-375 cells at 0.5 uM by KiNativ Profiling analysis relative to control. In kind it is cell-based. In outline: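 Live A375 melanoma cells were treated with compound at 5 or 0.5 μM. The cells were then lysed, and the lysates were labeled with a lysine-reactive ATP or ADP-biotin acyl probe (KiNativ). Inhibition is the compound's protection of each kinase labeling-site peptide from probe labeling, relative to untreated control.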
Sequence of Calcium/calmodulin-dependent protein kinase type II subunit delta (Homo sapiens) (Q13557 whole entry): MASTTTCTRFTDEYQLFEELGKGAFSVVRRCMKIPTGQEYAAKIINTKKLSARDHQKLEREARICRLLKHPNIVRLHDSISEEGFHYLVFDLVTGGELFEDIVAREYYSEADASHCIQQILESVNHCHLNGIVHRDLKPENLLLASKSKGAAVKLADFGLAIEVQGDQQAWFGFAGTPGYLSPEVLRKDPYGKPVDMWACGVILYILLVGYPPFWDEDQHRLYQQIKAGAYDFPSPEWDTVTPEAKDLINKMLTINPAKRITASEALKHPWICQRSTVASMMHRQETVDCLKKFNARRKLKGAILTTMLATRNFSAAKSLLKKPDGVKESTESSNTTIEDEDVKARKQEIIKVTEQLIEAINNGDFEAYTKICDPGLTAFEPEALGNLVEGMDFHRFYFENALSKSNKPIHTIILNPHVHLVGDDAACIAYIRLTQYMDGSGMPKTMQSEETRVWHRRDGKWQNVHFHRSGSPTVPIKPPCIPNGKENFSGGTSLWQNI

Assay [5] deals with DNA-PK/Ku70/Ku85 (Homo sapiens) (UniProt P78527+P12956+P13010). The assay is described as follows: Inhibition of DNAPK ATP labeling site harbouring EHPFLVKGGEDLR in human A-375 cells at 0.5 uM by KiNativ Profiling analysis relative to control. It is filed as cell-based. In outline: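 Live A375 melanoma cells were treated with compound at 0.5 or 5 μM, then lysed. Lysates were labeled with a lysine-reactive ATP or ADP-biotin probe. The read-out was protection of each kinase probe-labeling site from labeling, relative to control.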

The target of assay [6] is Tyrosine-protein kinase Fer (Homo sapiens, UniProt P16591). Description: Inhibition of FER Lys1 labeling site harbouring TSVAVKTCKEDLPQELKin human A-375 cells at 0.5 uM by KiNativ Profiling analysis relative to control. In kind it is cell-based.
Sequence of Tyrosine-protein kinase Fer (P16591 whole entry, looked up): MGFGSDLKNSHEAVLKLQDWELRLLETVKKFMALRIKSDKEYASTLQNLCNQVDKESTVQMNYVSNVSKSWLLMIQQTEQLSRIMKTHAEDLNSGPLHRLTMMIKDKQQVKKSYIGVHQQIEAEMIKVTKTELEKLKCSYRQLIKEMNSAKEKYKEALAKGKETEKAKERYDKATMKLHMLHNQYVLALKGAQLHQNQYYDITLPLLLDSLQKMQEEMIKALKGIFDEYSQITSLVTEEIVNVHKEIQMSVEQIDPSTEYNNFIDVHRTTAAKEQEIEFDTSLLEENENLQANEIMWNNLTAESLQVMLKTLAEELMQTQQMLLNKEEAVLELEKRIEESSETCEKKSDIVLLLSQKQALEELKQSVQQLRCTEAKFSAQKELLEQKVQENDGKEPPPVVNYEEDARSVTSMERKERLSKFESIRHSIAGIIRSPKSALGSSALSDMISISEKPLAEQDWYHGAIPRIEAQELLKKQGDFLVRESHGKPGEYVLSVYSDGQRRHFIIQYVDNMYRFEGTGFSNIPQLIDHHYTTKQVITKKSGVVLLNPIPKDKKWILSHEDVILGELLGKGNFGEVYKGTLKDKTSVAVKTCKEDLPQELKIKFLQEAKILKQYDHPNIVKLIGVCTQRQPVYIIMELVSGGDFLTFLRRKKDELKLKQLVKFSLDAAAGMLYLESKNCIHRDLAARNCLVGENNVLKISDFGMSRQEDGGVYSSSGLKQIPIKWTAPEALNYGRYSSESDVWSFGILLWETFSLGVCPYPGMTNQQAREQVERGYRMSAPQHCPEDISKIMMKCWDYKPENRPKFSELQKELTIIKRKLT
In assay [7] the target is Dual specificity mitogen-activated protein kinase kinase 1 (Homo sapiens) (UniProt Q02750). Description: Inhibition of MAP2K1 Lys1 labeling site in human A-375 cells at 0.5 uM by KiNativ Profiling analysis relative to control. It is filed as cell-based.
Sequence of Dual specificity mitogen-activated protein kinase kinase 1 (Homo sapiens) (Q02750 whole entry): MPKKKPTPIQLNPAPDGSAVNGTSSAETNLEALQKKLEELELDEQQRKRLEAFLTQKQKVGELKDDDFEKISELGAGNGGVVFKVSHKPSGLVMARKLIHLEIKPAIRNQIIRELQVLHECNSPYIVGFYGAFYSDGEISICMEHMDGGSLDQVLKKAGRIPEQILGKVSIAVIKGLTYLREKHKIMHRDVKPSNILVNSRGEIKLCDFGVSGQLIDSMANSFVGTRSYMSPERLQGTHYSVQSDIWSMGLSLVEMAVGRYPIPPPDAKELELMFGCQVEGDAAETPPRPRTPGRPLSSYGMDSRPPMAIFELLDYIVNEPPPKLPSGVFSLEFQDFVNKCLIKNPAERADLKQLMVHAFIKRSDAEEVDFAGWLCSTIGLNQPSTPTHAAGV
The target in assay [8] is T2, Serine/threonine-protein kinase Nek9 (Homo sapiens) (UniProt Q8TD19).
T2 sequence (whole entry): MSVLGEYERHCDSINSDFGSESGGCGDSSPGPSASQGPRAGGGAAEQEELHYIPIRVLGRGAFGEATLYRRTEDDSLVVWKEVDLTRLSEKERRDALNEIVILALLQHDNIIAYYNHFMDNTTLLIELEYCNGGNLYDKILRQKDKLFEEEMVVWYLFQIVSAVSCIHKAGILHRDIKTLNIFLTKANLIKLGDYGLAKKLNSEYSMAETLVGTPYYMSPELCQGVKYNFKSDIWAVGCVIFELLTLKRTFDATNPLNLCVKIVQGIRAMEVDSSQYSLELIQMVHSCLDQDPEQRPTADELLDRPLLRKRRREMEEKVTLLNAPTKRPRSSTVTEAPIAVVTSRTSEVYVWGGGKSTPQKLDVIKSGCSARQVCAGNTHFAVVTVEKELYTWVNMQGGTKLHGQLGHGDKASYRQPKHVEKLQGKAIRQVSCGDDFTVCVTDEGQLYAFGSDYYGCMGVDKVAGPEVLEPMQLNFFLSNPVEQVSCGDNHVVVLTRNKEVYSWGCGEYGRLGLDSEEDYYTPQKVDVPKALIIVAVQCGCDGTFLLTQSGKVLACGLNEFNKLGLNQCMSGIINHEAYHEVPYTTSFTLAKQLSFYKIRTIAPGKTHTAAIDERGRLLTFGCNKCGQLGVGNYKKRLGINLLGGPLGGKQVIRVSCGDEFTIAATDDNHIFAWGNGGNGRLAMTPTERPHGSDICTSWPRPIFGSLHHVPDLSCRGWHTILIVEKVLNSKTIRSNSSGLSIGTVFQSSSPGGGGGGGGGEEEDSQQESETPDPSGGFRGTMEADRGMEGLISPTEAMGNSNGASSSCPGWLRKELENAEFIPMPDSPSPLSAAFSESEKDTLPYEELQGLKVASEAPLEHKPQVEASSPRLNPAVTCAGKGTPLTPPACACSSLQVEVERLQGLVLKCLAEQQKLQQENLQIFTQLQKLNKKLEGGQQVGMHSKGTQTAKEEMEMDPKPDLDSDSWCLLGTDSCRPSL
Description: Inhibition of NEK9 Lys1 labeling site harbouring TEDDSLVVWKEVDLTR in human A-375 cells at 0.5 uM by KiNativ Profiling analysis relative to control. It is filed as cell-based.

In assay [9] the target is Wee1-like protein kinase (Homo sapiens) (UniProt P30291). Description: Inhibition of Wee1 Lys2 labeling site in human A-375 cells at 0.5 uM by KiNativ Profiling analysis relative to control. In kind it is cell-based.
Sequence of Wee1-like protein kinase (Homo sapiens) (P30291 whole entry, looked up): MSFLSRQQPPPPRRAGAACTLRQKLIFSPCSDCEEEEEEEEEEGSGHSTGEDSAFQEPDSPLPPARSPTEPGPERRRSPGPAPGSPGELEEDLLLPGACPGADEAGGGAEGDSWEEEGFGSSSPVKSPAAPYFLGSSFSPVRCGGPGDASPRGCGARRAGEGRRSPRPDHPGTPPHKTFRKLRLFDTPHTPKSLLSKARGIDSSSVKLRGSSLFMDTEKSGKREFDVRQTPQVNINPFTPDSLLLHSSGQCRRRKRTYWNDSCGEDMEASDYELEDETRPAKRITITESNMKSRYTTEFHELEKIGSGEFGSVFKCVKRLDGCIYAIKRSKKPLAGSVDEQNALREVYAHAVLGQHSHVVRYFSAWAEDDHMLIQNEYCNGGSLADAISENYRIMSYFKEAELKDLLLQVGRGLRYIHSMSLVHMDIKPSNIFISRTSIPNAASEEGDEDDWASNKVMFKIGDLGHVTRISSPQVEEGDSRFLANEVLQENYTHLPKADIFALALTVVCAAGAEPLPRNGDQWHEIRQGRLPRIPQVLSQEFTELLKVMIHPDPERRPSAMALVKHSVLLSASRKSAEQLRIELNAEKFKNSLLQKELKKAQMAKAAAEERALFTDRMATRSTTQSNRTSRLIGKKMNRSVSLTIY
Assay [10] concerns the target Tyrosine-protein kinase Fes/Fps (Homo sapiens, UniProt P07332). Description: Inhibition of FES Lys1 labeling site in human Huh-7 cell lysate at 1 uM by KiNativ Profiling analysis relative to control. It is filed as subcellular.
For assay [11], the target named is TRAF2 and NCK-interacting protein kinase (Homo sapiens) (UniProt Q9UKE5). Description: Inhibition of ZC2 Lys2 labeling site in human Huh-7 cell lysate at 1 uM by KiNativ Profiling analysis relative to control. It is filed as subcellular.
Sequence of TRAF2 and NCK-interacting protein kinase (Homo sapiens) (Q9UKE5 whole entry, looked up): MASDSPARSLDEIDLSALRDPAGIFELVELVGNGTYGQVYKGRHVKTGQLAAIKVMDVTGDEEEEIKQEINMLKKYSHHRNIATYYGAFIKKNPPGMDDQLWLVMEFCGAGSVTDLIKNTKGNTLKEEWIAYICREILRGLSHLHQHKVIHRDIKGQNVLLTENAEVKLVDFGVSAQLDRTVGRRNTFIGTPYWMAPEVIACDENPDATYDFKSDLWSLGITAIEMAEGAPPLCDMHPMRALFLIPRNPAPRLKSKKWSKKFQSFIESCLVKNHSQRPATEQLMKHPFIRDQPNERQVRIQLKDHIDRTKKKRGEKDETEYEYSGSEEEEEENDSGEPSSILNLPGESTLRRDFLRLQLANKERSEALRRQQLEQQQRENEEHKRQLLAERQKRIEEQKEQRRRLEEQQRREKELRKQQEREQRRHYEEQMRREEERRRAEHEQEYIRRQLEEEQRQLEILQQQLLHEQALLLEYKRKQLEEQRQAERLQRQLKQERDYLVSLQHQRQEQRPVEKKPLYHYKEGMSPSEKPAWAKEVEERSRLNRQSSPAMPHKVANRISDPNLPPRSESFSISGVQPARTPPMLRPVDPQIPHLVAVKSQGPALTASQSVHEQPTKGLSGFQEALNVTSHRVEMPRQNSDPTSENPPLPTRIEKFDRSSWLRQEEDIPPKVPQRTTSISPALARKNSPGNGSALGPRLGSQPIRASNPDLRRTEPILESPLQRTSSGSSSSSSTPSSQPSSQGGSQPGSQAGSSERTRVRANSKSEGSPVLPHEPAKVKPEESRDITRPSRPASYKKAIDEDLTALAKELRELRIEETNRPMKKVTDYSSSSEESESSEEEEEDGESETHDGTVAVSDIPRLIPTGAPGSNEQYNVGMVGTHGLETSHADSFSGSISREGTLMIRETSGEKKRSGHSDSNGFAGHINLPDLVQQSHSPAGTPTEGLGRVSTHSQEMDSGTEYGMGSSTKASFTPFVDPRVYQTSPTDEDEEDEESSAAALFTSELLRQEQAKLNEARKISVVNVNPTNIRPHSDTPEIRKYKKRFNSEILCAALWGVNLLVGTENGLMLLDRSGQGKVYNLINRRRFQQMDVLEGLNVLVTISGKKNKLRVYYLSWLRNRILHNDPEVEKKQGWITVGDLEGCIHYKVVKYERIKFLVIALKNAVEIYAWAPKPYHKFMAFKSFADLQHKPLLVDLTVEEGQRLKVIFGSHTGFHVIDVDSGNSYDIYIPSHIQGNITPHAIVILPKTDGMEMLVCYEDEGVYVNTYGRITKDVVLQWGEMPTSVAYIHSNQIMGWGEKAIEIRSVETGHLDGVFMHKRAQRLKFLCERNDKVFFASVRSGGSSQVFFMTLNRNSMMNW
In the next assay the test system is GEN2.2. Description: Inhibition of CL097 induced p38 phosphorylation level in human GEN2.2 cells at 1 uM preincubated with compound for 1 hr followed by CL097 stimulation and measured after 30 mins by Western blot analysis. In kind it is functional, cell-based. A digest of the protocol:
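Gen2.2 cells were pretreated with compound at 1 μM for 1 h, then stimulated with CL097 for 30 min. Lysates were analysed by Western blot for phosphorylation of p105, p38 and JNK1/2.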
On the technique in general: In western blotting, separated proteins are transferred to a membrane and probed.

For assay [12], the target named is Tyrosine-protein kinase CSK (Homo sapiens, UniProt P41240). Description: Inhibition of CSK ACT labeling site harbouring VSDFGLTKEASSTQDTGKLPVK in human Huh-7 cell lysate at 1 uM by KiNativ Profiling analysis relative to control. It is filed as subcellular.

SMILES strings stand for the structures. Calls of active or inactive are those of the source. The calls are words filed in the database; no cut-off is given here. Where only a bound is given, the exact number is not on record here.

One may read the inhibition as the drop in the measured response relative to a control, in per cent.

Sequence of Tyrosine-protein kinase Fes/Fps (P07332 whole entry): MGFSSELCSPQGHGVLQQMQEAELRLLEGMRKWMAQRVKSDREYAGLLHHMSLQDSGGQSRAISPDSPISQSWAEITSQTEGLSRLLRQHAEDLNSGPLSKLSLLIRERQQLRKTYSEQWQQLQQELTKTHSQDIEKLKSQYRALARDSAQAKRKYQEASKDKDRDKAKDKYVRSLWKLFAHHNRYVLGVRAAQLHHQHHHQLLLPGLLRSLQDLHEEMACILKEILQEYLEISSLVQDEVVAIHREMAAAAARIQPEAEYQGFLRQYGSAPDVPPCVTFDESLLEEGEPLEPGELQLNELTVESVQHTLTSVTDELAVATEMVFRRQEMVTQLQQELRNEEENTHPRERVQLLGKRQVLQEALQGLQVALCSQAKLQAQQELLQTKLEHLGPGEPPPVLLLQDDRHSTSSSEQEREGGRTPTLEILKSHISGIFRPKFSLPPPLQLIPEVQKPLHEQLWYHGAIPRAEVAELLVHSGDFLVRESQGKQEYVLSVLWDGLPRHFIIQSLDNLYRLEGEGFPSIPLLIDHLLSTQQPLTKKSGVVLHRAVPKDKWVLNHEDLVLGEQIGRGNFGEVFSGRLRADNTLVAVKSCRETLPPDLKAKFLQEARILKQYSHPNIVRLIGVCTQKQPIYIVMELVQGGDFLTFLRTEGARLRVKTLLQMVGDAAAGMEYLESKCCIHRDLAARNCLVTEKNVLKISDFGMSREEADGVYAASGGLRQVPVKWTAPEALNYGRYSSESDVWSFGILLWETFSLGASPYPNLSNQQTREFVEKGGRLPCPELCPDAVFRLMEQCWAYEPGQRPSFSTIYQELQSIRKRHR
Sequence of Cyclin-dependent kinase 18 (Homo sapiens) (Q07002 whole entry): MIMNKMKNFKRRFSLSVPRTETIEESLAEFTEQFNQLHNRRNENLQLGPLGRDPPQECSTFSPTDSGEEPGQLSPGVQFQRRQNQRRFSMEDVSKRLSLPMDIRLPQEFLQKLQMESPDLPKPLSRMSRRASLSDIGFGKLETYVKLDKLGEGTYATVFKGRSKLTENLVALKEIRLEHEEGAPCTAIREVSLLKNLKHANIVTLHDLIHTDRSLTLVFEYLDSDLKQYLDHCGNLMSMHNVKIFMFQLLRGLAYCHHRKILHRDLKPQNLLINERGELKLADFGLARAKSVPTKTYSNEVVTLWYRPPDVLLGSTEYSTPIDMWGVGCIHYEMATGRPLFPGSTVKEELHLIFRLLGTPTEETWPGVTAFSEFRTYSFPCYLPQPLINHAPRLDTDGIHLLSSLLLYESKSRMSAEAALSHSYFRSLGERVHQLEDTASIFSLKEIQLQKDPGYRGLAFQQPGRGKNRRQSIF

Consider `CCN1CCN(Cc2ccc(NC(=O)c3ccc(C)c(/C=C/c4cnc5[nH]ccc5c4OC)c3)cc2C(F)(F)F)CC1`, for which the inhibition in assay [1] was 3.1%; in assay [2], 52.7%; in [3], 24.3%; in assay [4] it was 26%; in assay [5] it was 13.8%; in assay [6], 23.3%. Also, the inhibition was 4.4% in assay [7], -5% in assay [8] and 8% in [9].

With `CNc1cc(Oc2cc(C(=O)Nc3cc(-n4cnc(C)c4)cc(C(F)(F)F)c3)ccc2C)ncn1`, the inhibition amounted to 20% in assay [10], 24.1% in assay [11] and 0.3% in assay [12]. In the assay on GEN2.2, the inhibition result was “inactive”.

With `CCN1CCN(Cc2ccc(NC(=O)c3ccc(C)c(Oc4ccnc5[nH]ccc45)c3)cc2C(F)(F)F)CC1`, the inhibition result in the assay with GEN2.2 was “Active”. Besides, the inhibition in assay [1] was 6.4%; in [2], > 94%; in assay [3], 73.3%; in assay [4], 8.7%; in assay [5], 3.2%; in assay [6], 88.5%. The values for the inhibition in assay [7], in assay [8] and in assay [9] were -3.5%, -1.5% and 13.6%, respectively.

Turning to `CNc1cc(Oc2cc(C(=O)Nc3cc(N4CCN(C)CC4)cc(C(F)(F)F)c3)ccc2C)ncn1`, the inhibition in assay [10] was found to be 11.2%; in assay [11], 2.7%; in assay [12], 7.9%.

The record behind these values is ChEMBL document CHEMBL5696442, “Discovery of type II inhibitors of TGFβ-activated kinase 1 (TAK1) and mitogen-activated protein kinase kinase kinase kinase 2 (MAP4K2)” (J Med Chem, 2015).
